# According to publication PMC12279052 (RSC Advances, 2025):
# Key:
# [1] = test system: Candida albicans ATCC10231; assay: Antimicrobial activity, broth dilution MIC; format: cell-based; details: C. albicans, n = 3
# [2] = Aggregation in water by electrical conductivity; format: physicochemical; details: for cmc: conductivity, water; for ionization degree α: micelle (cmc); for ΔG^0m / ΔH^0m / ΔS^0m / −TΔS^0m: micellization (cmc)
# How it was run: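 Conductivity of aqueous test compound solutions was measured with a digital conductivity meter and electrode, calibrated against standard KCl, with a thermostat holding ±0.02 K and ±3% relative uncertainty. cmc and cac were taken from the break points, found by fitting the Aguiar equation. α came from the ratio of post- to pre-transition slopes (A2/A1), and micellization thermodynamic functions from the mass action model.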
# [3] = Thermal stability by TG/DTG; format: physicochemical; details: first decomposition process, 10 K min^−1, argon
# How it was run: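 Simultaneous thermal analysis ran from 30–500 °C at 10 K min−1 on 3–5 mg sample in an Al2O3 crucible, with α-Al2O3 as reference. Argon served as protective gas at 20 mL min−1 and as purge gas at 60 mL min−1.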
# [4] = test system: Cutibacterium acnes ATCC6919; assay: Antibacterial activity, broth dilution MIC; format: cell-based; details: C. acnes, n = 3
# [5] = test system: human lung cancer cell line A549; assay: Cell toxicity assay, MTT; format: cell-based; details: A549, MTT, 24 h, n = 3
# [6] = Density measurement, apparent molar volume at infinite dilution in water; format: physicochemical; details: aqueous solution
# How it was run: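 Solution density was measured with a vibrating-tube densitometer calibrated with dry air and double-distilled water, with Peltier temperature control at ±0.01 K and density uncertainty 2.0 × 10−4 g cm−3. Apparent molar volumes were computed versus molality. Infinite-dilution values came from the Redlich–Mayer equation with empirical parameters Sv and Bv.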
# [7] = Conductivity in low concentration region; format: physicochemical; details: in water
# How it was run: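 Conductivity of aqueous test compound solutions was measured at each temperature in double-distilled deionized water (0.8 − 1.0 × 10−4 S m−1 at 298.15 K). The digital meter and electrode were calibrated with standard KCl, and the thermostat held ±0.02 K; relative standard uncertainty was ±3%.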
# [8] = Steady-state fluorescence with pyrene probe; format: physicochemical; details: 298.15 K
# How it was run: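 Pyrene (1 μM) served as probe at 298.15 K. Excitation was 335 nm, emission 355–650 nm, slits 2.5 nm, 700 V, 240 nm min−1, in a 1 cm quartz cuvette. cmc came from a Boltzmann fit of I1/I3 (373/384 nm). For Nagg, test compound at 2.5 cmc was quenched with cetylpyridinium chloride at 0.2–1.0 × 10−4 mol dm−3, and Nagg was derived from linear ln(I0/I) versus [Q].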
# [9] = test system: human hepatocellular carcinoma cell line HepG2; assay: Cell toxicity assay, MTT; format: cell-based; details: HepG2, MTT, 24 h, n = 3
# [10] = test system: Escherichia coli ATCC25922; assay: Antibacterial activity, broth dilution MIC; format: cell-based; details: E. coli, n = 3
# [11] = Octanol–water partition coefficient, shake-flask method; format: physicochemical
# How it was run: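 Shake-flask partitioning was run at 25 and 37 °C in water, SGF (pH 1.2), SIF (pH 6.8) or SBF (pH 7.4). Fluids were prepared per USP without enzyme and pre-saturated with n-octanol (24 h shaking, 24 h separation). Test compound in buffer-saturated octanol (5 mL) was shaken 24 h with 5 mL octanol-saturated buffer, then centrifuged 10 min. The octanol phase was read by UV at 200 nm, and log Ko/w = log Co/(C−Co).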
# [12] = test system: Staphylococcus aureus ATCC29213; assay: Antibacterial activity, broth dilution MIC; format: cell-based; details: S. aureus, n = 3
structure (smiles),measurement,setting,value
CCCCCCCCCCC(=O)O.O=C1CCC[C@@H]2[C@H]3CCCN4CCC[C@@H](CN12)[C@@H]34 [[Mat][C11]],MIC,[1],460 µM
same,cmc,[2]; 293.15 K,0.00385 mol/kg
same,cmc,[2]; 298.15 K,0.00395 mol/kg
same,cmc,[2]; 303.15 K,0.00402 mol/kg
same,cmc,[2]; 308.15 K,0.00407 mol/kg
same,cmc,[2]; 313.15 K,0.00411 mol/kg
same,ionization degree α,[2]; 293.15 K,0.8532
same,ionization degree α,[2]; 298.15 K,0.8429
same,ionization degree α,[2]; 303.15 K,0.8267
same,ionization degree α,[2]; 308.15 K,0.8151
same,ionization degree α,[2]; 313.15 K,0.7968
same,ΔG^0m,[2]; 293.15 K,-6.398 kcal/mol
same,ΔH^0m,[2]; 293.15 K,-1.04 kcal/mol
same,ΔS^0m,[2]; 293.15 K,76.44 J mol^−1 K^−1
same,−TΔS^0m,[2]; 293.15 K,-5.356 kcal/mol
same,ΔG^0m,[2]; 298.15 K,-6.546 kcal/mol
same,ΔH^0m,[2]; 298.15 K,-0.872 kcal/mol
same,ΔS^0m,[2]; 298.15 K,79.65 J mol^−1 K^−1
same,−TΔS^0m,[2]; 298.15 K,-5.676 kcal/mol
same,ΔG^0m,[2]; 303.15 K,-6.738 kcal/mol
same,ΔH^0m,[2]; 303.15 K,-0.688 kcal/mol
same,ΔS^0m,[2]; 303.15 K,83.51 J mol^−1 K^−1
same,−TΔS^0m,[2]; 303.15 K,-6.052 kcal/mol
same,ΔG^0m,[2]; 308.15 K,-6.907 kcal/mol
same,ΔH^0m,[2]; 308.15 K,-0.483 kcal/mol
same,ΔS^0m,[2]; 308.15 K,87.26 J mol^−1 K^−1
same,−TΔS^0m,[2]; 308.15 K,-6.427 kcal/mol
same,ΔG^0m,[2]; 313.15 K,-7.122 kcal/mol
same,ΔH^0m,[2]; 313.15 K,-0.258 kcal/mol
same,ΔS^0m,[2]; 313.15 K,91.70 J mol^−1 K^−1
same,−TΔS^0m,[2]; 313.15 K,-6.864 kcal/mol
same,T onset (onset decomposition temperature),[3],199.4 °C
same,MIC,[4],460 µM
same,IC50,[5],710 µM
same,"Apparent molar volume at infinite dilution V^0 2,φ",[6]; 293.15 K,386.51 ± 0.35 cm^3 mol^−1
same,"Apparent molar volume at infinite dilution V^0 2,φ",[6]; 298.15 K,389.66 ± 0.38 cm^3 mol^−1
same,"Apparent molar volume at infinite dilution V^0 2,φ",[6]; 303.15 K,392.77 ± 0.34 cm^3 mol^−1
same,"Apparent molar volume at infinite dilution V^0 2,φ",[6]; 308.15 K,396.26 ± 0.38 cm^3 mol^−1
same,Association constant KA,[7]; 298.15 K,19.06 ± 1.31 dm^3 mol^−1
same,Limiting molar conductivity Λ0,[7]; 298.15 K,44.67 ± 0.06 S cm^2 mol^−1
same,Association constant KA,[7]; 303.15 K,7.36 ± 1.09 dm^3 mol^−1
same,Limiting molar conductivity Λ0,[7]; 303.15 K,49.46 ± 0.06 S cm^2 mol^−1
same,Association constant KA,[7]; 308.15 K,2.04 ± 1.14 dm^3 mol^−1
same,Limiting molar conductivity Λ0,[7]; 308.15 K,55.26 ± 0.07 S cm^2 mol^−1
same,cmc,"[8]; Fluorescence (pyrene I1/I3), water",0.00384 mol/kg
same,N agg (aggregation number),"[8]; ST = 2.5 cmc, fluorescence quenching with CPC",77
same,IC50,[9],450 µM
same,MIC,[10],28800 µM
same,Log K o/w,"[11]; pH = 1.2 (SGF), 25 °C",−0.32
same,Log K o/w,"[11]; pH = 1.2 (SGF), 37 °C",0.26
same,Log K o/w,"[11]; pH = 6.8 (SIF), 25 °C",0.04
same,Log K o/w,"[11]; pH = 6.8 (SIF), 37 °C",0.35
same,Log K o/w,"[11]; pH = 7.0 (ultrapure water), 25 °C",0.77
same,Log K o/w,"[11]; pH = 7.0 (ultrapure water), 37 °C",0.91
same,Log K o/w,"[11]; pH = 7.4 (SBF), 25 °C",1.20
same,Log K o/w,"[11]; pH = 7.4 (SBF), 37 °C",1.27
same,MIC,[12],900 µM
